Laboratory results as given in ChEMBL document CHEMBL2062428, “Cyclooxygenase-1-selective inhibitors based on the (E)-2'-des-methyl-sulindac sulfide scaffold” (J Med Chem, 2012).
Active and inactive are the calls of the source. No cut-off for these calls is given here.

Columns and labels:
[1] = target: T1, Prostaglandin G/H synthase 2 (Mus musculus) (UniProt Q05769); test: Inhibition of mouse COX-2 using [14C] arachidonic acid as substrate at 4 uM preincubated for 17 mins before substrate addition measured after 3 mins by thin-layer chromatographic analysis
T1 sequence (whole entry): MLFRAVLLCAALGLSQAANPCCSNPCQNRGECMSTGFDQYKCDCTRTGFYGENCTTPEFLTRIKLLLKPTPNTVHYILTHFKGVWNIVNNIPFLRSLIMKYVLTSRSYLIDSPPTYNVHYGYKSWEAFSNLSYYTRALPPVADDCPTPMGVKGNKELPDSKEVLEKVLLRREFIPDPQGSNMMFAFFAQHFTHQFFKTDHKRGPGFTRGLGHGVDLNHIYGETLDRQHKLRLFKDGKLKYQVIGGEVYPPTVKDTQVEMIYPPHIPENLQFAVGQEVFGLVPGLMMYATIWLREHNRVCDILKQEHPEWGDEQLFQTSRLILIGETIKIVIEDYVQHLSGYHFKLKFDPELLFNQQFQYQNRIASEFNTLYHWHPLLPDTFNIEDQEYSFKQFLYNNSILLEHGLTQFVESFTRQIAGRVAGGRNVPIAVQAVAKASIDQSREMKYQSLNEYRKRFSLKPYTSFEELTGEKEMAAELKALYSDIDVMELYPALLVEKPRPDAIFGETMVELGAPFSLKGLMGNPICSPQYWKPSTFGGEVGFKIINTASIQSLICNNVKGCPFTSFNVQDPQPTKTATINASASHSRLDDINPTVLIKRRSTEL
In short: (§1)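 Purified ovine COX-1 or murine COX-2 preincubated with a single 4 μM inhibitor concentration for 17 min. […] Reaction quenched; radioactive products extracted and quantified. Mean ± SEM of two experiments.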

MDA-MB-231 = test: Cytotoxicity against human MDA-MB-231 cells after 48 hrs by WST1 assay; format: functional, cell-based; details: MDA-MB-231, 48 h
[2] = target: T2, Prostaglandin G/H synthase 1 (Ovis aries) (UniProt P05979); test: Inhibition of ovine COX-1 using [14C] arachidonic acid as substrate at 4 uM preincubated for 17 mins before substrate addition measured after 3 mins by thin-layer chromatographic analysis; in short: as §1
T2 sequence (whole entry): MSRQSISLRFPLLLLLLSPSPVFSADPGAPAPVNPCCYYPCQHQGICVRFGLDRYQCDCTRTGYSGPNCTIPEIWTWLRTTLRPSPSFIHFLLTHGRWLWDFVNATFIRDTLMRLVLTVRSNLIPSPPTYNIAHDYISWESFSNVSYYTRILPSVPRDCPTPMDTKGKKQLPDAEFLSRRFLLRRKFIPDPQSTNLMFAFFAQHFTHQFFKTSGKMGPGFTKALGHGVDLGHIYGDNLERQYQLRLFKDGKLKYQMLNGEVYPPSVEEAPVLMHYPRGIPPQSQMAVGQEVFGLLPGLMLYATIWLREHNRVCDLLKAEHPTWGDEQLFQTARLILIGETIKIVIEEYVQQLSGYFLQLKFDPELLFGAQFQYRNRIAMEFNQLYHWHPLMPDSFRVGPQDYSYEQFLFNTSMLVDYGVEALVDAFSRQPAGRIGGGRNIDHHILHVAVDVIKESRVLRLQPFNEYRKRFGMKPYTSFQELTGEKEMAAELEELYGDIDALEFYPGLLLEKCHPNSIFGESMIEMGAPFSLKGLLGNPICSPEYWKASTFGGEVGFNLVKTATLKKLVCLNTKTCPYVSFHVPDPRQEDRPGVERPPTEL

[3] = target: T3, Prostaglandin G/H synthase 1 (Ovis aries, UniProt P05979); test: Inhibition of ovine COX-1 using [14C] arachidonic acid as substrate preincubated for 17 mins before substrate addition measured after 3 mins by thin-layer chromatographic analysis
T3 sequence (P05979 whole entry): T2 sequence (whole entry)

OVCAR-3 [4] = test: Cytotoxicity against human OVCAR3 cells growth inhibition up to 250 uM after 2 days by WST1 assay; format: functional, cell-based
In short: (§2)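 Viability of human ovarian carcinoma NIH-OVCAR-3 cells, which express COX-1 but no detectable COX-2, after a 2-day compound treatment. Concentrations up to 250 μM tested. EC50 for growth inhibition derived from concentration–response curves.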

[5] = target: T2, Prostaglandin G/H synthase 1 (Ovis aries); test: Inhibition of ovine COX-1 using [14C] arachidonic acid as substrate at 25 uM preincubated for 17 mins before substrate addition measured after 3 mins by thin-layer chromatographic analysis
[6] = target: T4, Prostaglandin G/H synthase 2 (Homo sapiens) (UniProt P35354); test: Inhibition of COX-2 in human HNSCC 1483 cells using [14C] arachidonic acid as substrate at 5 uM preincubated for 30 mins before substrate addition measured after 30 mins; format: cell-based
T4 sequence (whole entry): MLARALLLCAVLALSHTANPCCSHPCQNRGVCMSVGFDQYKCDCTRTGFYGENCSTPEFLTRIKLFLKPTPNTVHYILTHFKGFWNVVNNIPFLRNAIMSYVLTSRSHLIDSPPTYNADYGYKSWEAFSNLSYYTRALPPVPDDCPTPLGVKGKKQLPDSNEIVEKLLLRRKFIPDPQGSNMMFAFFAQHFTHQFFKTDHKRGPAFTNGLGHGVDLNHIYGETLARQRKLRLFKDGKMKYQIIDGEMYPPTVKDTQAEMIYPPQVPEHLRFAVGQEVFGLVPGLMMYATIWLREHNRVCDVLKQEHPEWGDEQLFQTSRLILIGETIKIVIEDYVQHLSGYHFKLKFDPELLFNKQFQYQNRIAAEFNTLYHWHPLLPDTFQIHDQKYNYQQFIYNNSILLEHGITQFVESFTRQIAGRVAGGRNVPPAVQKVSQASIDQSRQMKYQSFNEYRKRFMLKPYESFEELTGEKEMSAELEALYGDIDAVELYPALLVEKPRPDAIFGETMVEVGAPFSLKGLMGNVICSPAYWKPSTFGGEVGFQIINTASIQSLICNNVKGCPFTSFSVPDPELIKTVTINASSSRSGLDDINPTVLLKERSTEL

OVCAR-3 [7] = test: Cytotoxicity against human OVCAR3 cells after 2 days by WST1 assay; format: functional, cell-based; details: OVCAR-3, 48 h; in short: as §2
[8] = target: T5, Prostaglandin G/H synthase 2 (Mus musculus, UniProt Q05769); test: Inhibition of mouse COX-2 using [14C] arachidonic acid as substrate preincubated for 17 mins before substrate addition measured after 3 mins by thin-layer chromatographic analysis
T5 sequence (Q05769 whole entry): T1 sequence (whole entry)

Compound	inhibition [1] [%]	inhibition [2] [%]	other results
CC(C)(C(=O)O)C1=C/C(=C\c2ccc(-c3ccccc3)cc2)c2ccc(F)cc21	–	58	IC50 [3]: 2.2 µM
CCOC(=O)CC1=C/C(=C\c2ccc(-c3ccccc3)cc2)c2ccc(F)cc21	28	64	IC50 [3]: 1.1 µM
CSc1ccc(/C=C2/C(C)=C(CC(=O)O)c3cc(F)ccc32)cc1 [SULINDAC SULFIDE]	–	–	growth inhibition (GI) (OVCAR-3 [4]): inactive; EC50 (MDA-MB-231): 209 µM
COc1ccc2c(c1)C(CC(=O)O)=C/C2=C\c1ccc(SC)cc1	–	–	inhibition [5]: 19%
O=C(O)CC1=C/C(=C\c2ccc(-c3ccccc3)cc2)c2ccc(F)cc21	1	75	IC50 [3]: 0.57 µM; inhibition [6]: inactive; EC50 (OVCAR-3 [7]): 132 µM; EC50 (MDA-MB-231): 141 µM; IC50 [8]: > 4 µM
CC1=C(CC(=O)O)c2cc(F)ccc2/C1=C/c1ccc([S+](C)[O-])cc1 (configuration not stated) [SULINDAC SULFOXIDE]	–	–	EC50 (OVCAR-3 [7]): 210 µM
O=C(O)CC1=C/C(=C\c2cccc(-c3ccc(F)cc3)n2)c2ccc(F)cc21	81	17	–
CCOC(=O)CC1=C/C(=C\c2ccc(C(=O)OCC)cc2)c2ccc(F)cc21	0	39	–
CSc1ccc(/C=C2\C=C(CC(=O)NS(=O)(=O)c3ccc(Cl)s3)c3cc(F)ccc32)cc1	34	59	–
CSc1ccc(/C=C2\C=C(CC(=O)NS(=O)(=O)c3ccc(C(C)=O)cc3)c3cc(F)ccc32)cc1	26	3.5	–
CCOC(=O)C(C)(C)C1=C/C(=C\c2cn(C)c3ccccc23)c2ccc(F)cc21	22	47	–

The next lines start with results.

inhibition [1] [%]	inhibition [2] [%]	Compound	other results
15	65	CSc1ccc(/C=C2\C=C(CC(=O)NS(=O)(=O)C(F)(F)F)c3cc(F)ccc32)cc1	EC50 (MDA-MB-231): 215 µM
10	65	CSc1ccc(/C=C2\C=C(CC(=O)O)c3cc(F)ccc32)cc1	inhibition [6]: inactive; EC50 (OVCAR-3 [7]): 223 µM
9	39	COC(=O)CC1=C/C(=C\c2ccc(SC)cc2)c2ccc(F)cc21	–
34	75	O=C(O)CC1=C/C(=C\c2ccc3ccccc3c2)c2ccc(F)cc21	–
